Our source for the Kd and IC50 values is ChEMBL document CHEMBL3132809, “The structure-activity relationships of L3MBTL3 inhibitors: flexibility of the dimer interface” (Medchemcomm, 2013).

Assay [1] deals with T1, Lethal(3)malignant brain tumor-like protein 3 (Homo sapiens, UniProt Q96JM7).
T1 sequence (Q96JM7 whole entry): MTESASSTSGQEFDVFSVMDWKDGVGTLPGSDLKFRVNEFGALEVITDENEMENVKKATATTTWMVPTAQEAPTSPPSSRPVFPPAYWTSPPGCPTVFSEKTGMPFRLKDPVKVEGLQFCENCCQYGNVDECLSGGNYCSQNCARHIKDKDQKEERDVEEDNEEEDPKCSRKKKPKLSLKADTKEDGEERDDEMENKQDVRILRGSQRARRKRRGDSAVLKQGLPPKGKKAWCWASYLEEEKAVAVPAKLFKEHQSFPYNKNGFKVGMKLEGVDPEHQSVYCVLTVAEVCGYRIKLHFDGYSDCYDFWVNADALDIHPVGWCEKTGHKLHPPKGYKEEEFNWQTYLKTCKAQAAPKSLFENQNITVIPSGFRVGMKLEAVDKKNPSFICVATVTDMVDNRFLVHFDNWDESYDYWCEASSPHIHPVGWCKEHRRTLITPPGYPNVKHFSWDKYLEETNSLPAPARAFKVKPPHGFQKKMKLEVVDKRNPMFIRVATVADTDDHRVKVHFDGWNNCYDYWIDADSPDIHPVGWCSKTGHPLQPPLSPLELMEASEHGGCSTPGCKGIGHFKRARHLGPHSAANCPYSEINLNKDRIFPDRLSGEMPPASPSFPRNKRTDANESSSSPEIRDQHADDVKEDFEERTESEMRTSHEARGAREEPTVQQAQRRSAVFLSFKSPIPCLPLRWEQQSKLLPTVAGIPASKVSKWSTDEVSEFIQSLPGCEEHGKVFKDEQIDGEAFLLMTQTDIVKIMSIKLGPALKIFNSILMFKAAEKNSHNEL
The experiment in a line: Binding affinity to L3MBTL3 (unknown origin) by isothermal titration calorimetric analysis. For orientation: In ITC the heat of successive injections is recorded.

The next assay deals with PHD finger protein 23 (Homo sapiens, UniProt Q9BUL5). The assay is described as follows: Inhibition of GST-tagged PHF23 (unknown origin) using H3K4Me3 as substrate incubated for 30 mins at room temperature followed by incubation under dark condition for 30 mins by AlphaScreen assay. An outline of the steps:
(§1)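 For GST-tagged proteins, GST-acceptor beads were paired with streptavidin donor beads. Compounds were run as 3-fold, 20-point dilutions, highest 30 μM. […] Protein-peptide mix was incubated 30 min at RT, then beads 30 min in the dark at RT, with an EnVision AlphaScreen read.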
On the technique in general: Bead proximity is the source of the signal in Alpha formats.

Assay [2] has as its target Lysine-specific demethylase 5A (Homo sapiens, UniProt P29375). The assay is described as follows: Inhibition of GST-tagged Jarid1A (unknown origin) using H3K4Me3 as substrate incubated for 30 mins at room temperature followed by incubation under dark condition for 30 mins by AlphaScreen assay. An outline of the steps: as §1
The target in assay [3] is T2, E3 ubiquitin-protein ligase UHRF1 (Homo sapiens, UniProt Q96T88).
T2 sequence (Q96T88 whole entry): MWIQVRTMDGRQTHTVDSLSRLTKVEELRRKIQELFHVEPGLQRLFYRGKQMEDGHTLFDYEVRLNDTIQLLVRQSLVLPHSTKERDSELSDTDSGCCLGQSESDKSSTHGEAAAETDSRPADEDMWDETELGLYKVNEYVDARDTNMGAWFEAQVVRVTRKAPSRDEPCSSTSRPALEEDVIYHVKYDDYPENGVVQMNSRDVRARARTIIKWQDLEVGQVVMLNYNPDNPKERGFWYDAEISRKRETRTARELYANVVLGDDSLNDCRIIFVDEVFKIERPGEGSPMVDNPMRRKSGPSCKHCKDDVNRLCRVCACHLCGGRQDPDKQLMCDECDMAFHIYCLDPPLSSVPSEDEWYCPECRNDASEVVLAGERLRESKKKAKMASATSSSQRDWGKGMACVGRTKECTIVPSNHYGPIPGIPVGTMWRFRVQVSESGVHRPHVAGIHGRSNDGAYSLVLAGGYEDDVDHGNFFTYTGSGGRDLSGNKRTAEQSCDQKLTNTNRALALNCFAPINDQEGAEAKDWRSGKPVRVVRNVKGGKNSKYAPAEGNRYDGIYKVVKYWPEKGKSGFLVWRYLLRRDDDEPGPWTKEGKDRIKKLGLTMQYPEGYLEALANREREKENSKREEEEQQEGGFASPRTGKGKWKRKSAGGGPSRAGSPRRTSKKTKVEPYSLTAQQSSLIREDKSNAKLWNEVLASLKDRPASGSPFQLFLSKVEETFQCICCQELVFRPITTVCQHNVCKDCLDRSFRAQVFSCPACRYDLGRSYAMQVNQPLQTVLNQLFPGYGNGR
The experiment in a line: Inhibition of UHRF1 tandem tudor domain (121 to 286) (unknown origin) expressed in Escherichia coli BL21 Rosetta DE3 using H3K9Me3 as substrate incubated for 30 mins at room temperature followed by incubation under dark condition for 30 mins by AlphaScreen assay. Summed up:
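His-tagged domains (53BP1 residues 1485-1611; UHRF1 residues 121-286) expressed in BL21 Rosetta DE3 pLysS with 0.5 mM IPTG induction at 18 °C overnight. Proteins were stored in 25 mM Tris pH 7.5, 150 mM NaCl, 2 mM DTT. Compounds were 3-fold, 20-point dilutions up to 30 μM. […] Streptavidin donor and nickel-chelate acceptor beads were used.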

For assay [4], the target named is T3, Chromobox protein homolog 7 (Homo sapiens, UniProt O95931).
T3 sequence (O95931 whole entry): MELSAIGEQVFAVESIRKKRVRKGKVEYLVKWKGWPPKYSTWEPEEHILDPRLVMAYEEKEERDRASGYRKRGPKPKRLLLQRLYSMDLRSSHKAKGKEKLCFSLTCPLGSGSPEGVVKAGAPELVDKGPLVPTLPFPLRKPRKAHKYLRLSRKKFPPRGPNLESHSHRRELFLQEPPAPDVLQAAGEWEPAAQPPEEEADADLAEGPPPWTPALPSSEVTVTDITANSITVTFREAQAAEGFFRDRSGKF
The experiment in a line: Inhibition of CBX7 (8 to […]) (unknown origin) expressed in Escherichia coli BL21 Rosetta DE3 using H3K9Me3 as substrate incubated for 30 mins at room temperature followed by incubation under dark condition for 30 mins by AlphaScreen assay.

A further assay concerns the target TP53-binding protein 1 (Homo sapiens, UniProt Q12888). The assay is described as follows: Inhibition of 53BP1 (1485 to 1611) (unknown origin) expressed in Escherichia coli BL21 Rosetta DE3 using H4K20Me2 as substrate incubated for 30 mins at room temperature followed by incubation under dark condition for 30 mins by AlphaScreen assay.
For assay [5], the target named is MBT domain-containing protein 1 (Homo sapiens, UniProt Q05BQ5). The assay is described as follows: Inhibition of MBTD1 (130 to 566) (unknown origin) expressed in Escherichia coli BL21 Rosetta DE3 using H4K20Me1 as substrate incubated for 30 mins at room temperature followed by incubation under dark condition for 30 mins by AlphaScreen assay. An outline of the steps: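 MBTD1 residues 130-566 (His-tag vector) was expressed in BL21 Rosetta DE3 pLysS with 0.5 mM IPTG induction at 18 °C overnight. […] Detection used streptavidin donor and nickel-chelate acceptor beads.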
Chain of MBT domain-containing protein 1 (Q05BQ5 whole entry, the tested form may be a part): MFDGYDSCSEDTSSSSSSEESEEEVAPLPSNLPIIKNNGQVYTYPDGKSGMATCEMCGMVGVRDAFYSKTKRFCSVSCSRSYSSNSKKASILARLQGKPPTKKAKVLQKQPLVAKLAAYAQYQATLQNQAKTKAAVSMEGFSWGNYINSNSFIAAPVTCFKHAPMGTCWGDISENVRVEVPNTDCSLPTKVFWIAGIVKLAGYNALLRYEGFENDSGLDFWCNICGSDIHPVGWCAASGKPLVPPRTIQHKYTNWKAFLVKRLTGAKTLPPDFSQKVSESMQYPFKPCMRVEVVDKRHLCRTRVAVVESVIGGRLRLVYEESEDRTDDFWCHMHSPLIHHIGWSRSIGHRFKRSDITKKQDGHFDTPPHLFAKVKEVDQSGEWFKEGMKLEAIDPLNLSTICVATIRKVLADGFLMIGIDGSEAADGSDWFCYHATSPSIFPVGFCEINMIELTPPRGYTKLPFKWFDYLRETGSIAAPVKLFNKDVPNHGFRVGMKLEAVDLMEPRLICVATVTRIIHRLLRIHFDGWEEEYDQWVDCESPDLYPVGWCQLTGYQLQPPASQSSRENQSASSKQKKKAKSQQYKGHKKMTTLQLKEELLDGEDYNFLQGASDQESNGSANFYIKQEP

For assay [6], the target named is T1, Lethal(3)malignant brain tumor-like protein 3. The experiment in a line: Inhibition of His-tagged L3MBTL3 (unknown origin) using H4K20Me2 as substrate incubated for 30 mins at room temperature followed by incubation under dark condition for 30 mins by AlphaScreen assay.

SMILES strings stand for the structures. Some results are limits rather than exact numbers.

The term Kd denotes the free concentration of one partner at which half of the binding sites on the other are occupied at equilibrium, for simple one-to-one binding. Low readings indicate tighter binding, high ones weaker binding. In general, IC50 refers to the concentration that gives 50% inhibition. Higher therefore signals a need for much substance.

Chain of PHD finger protein 23 (Q9BUL5 whole entry): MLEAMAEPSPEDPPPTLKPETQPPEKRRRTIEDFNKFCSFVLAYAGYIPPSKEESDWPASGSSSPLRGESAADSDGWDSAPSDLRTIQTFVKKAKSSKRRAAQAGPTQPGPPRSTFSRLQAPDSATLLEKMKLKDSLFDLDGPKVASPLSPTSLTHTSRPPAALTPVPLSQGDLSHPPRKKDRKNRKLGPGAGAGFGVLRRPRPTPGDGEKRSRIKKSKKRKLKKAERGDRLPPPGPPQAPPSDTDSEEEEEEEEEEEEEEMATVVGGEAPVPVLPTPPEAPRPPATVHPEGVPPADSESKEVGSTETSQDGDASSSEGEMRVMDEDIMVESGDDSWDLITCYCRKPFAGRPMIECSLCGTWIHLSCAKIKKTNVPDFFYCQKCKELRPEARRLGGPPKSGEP
Chain of TP53-binding protein 1 (Q12888 whole entry, the tested form may be a part): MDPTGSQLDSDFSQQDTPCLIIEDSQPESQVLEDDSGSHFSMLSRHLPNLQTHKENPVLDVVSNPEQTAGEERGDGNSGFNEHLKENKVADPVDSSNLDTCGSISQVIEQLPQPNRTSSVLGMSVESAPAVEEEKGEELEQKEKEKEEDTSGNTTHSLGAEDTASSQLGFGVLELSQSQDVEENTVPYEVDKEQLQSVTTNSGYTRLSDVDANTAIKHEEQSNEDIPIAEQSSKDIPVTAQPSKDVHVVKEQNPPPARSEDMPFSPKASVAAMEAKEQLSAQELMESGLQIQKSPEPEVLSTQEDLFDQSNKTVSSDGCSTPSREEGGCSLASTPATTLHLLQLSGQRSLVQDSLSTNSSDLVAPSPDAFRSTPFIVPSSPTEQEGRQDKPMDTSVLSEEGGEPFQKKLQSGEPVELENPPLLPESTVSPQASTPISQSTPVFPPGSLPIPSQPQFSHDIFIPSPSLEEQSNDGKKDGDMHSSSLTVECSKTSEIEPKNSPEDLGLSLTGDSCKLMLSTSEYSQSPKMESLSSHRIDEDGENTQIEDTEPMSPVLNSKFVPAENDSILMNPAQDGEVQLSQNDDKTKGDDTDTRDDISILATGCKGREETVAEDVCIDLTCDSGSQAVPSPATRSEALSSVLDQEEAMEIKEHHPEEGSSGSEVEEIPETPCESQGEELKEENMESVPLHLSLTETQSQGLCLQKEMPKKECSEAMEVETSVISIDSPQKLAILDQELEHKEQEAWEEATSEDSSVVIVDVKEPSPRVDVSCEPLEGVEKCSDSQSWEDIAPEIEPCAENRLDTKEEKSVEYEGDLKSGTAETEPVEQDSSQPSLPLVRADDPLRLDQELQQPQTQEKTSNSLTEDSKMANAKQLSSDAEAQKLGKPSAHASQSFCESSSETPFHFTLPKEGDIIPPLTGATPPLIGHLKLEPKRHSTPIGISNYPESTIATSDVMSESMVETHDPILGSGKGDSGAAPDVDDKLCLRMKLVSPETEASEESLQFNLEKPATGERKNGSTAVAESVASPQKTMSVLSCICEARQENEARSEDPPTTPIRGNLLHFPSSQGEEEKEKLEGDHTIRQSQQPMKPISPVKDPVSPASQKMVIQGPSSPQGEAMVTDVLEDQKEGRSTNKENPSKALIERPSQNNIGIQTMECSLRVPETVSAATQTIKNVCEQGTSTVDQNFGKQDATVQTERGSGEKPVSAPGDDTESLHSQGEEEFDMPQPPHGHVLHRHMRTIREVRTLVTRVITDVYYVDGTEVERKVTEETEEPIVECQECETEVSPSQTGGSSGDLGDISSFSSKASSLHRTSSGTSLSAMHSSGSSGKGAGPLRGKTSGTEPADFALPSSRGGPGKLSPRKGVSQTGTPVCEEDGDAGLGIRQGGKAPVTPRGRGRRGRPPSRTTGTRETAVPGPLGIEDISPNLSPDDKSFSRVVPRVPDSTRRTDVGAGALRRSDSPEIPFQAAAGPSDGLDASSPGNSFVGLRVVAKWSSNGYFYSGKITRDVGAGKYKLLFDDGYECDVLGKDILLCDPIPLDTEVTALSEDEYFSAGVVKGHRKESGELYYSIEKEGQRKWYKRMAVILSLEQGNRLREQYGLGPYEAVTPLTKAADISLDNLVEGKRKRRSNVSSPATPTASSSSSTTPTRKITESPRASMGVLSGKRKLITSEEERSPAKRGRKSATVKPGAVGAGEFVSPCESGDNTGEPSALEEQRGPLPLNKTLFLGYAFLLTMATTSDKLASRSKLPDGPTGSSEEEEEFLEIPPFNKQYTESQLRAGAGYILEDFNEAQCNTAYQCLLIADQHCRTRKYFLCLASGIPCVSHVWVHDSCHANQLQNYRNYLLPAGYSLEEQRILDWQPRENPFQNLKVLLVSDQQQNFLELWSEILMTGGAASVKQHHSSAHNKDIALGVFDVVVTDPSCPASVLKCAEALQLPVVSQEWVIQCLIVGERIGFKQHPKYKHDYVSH
Chain of Lysine-specific demethylase 5A (P29375 whole entry): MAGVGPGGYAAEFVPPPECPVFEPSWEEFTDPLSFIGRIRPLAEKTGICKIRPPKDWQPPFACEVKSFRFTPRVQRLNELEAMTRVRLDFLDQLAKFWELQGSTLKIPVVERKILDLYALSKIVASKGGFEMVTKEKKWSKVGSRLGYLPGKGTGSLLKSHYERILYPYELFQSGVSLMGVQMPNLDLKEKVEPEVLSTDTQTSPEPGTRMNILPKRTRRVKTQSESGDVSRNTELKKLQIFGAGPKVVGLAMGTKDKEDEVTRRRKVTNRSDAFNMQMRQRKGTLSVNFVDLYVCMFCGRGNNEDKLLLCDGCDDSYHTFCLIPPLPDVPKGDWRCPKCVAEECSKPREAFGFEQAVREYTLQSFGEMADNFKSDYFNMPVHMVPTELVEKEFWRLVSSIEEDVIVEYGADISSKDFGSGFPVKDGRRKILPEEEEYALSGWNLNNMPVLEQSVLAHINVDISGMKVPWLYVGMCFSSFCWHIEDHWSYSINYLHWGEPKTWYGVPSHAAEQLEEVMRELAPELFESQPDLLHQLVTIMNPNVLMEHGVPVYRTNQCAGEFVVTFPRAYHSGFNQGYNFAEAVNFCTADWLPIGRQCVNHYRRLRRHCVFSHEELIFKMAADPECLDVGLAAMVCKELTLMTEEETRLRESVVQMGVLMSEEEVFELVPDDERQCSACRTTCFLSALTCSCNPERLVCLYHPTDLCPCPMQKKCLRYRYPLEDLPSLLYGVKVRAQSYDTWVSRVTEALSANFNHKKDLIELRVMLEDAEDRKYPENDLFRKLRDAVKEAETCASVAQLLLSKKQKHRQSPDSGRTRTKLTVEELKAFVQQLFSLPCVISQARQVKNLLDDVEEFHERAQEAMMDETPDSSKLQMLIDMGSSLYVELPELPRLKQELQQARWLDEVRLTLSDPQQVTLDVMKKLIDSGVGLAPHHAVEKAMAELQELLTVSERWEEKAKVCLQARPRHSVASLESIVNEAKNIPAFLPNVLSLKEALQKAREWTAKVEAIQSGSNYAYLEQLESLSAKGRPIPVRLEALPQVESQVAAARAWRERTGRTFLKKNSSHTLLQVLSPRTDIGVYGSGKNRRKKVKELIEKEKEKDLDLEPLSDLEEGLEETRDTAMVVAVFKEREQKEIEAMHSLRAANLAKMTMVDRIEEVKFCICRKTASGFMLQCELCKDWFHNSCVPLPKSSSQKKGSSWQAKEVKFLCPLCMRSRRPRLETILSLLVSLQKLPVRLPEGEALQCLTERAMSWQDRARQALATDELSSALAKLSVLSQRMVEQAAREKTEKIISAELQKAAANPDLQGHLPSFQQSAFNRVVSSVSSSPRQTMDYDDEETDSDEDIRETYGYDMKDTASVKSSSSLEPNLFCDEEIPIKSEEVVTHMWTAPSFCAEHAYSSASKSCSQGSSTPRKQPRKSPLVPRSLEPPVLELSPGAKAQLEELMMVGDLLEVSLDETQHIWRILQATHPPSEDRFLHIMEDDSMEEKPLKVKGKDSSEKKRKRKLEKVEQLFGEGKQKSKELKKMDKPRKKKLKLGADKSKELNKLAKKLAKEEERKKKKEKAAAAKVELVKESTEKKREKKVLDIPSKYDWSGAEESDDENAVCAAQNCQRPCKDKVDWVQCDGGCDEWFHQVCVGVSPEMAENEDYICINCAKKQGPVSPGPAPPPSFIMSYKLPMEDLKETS

On to `c1cc(N2CCC(N3CCCC3)CC2)ccc1CN1CCCC1`, for which the dissociation constant Kd in assay [1] came to 1.4 µM. Also, the IC50 at PHD finger protein 23 was more than 30 µM; in assay [2], more than 30 µM; in assay [3], more than 30 µM; in assay [4], more than 30 µM; on TP53-binding protein 1, more than 30 µM; in assay [5], 157 µM. Further, in assay [6], the IC50 was 0.35 µM.
Consider `OCC1(CO)CN(CCc2ccc(N3CCC(N4CCCC4)CC3)cc2)C1`, for which, in assay [1], binding was put at a Kd of 0.4 µM. Besides, the IC50 against PHD finger protein 23 was more than 30 µM; in assay [2], more than 30 µM; in assay [3], more than 30 µM; in assay [4], more than 30 µM; on TP53-binding protein 1 it was more than 30 µM; in assay [5], more than 300 µM. For the same compound, the concentration for half-maximal inhibition (IC50) in assay [6] worked out at 0.059 µM.
In turn, `c1ccc(N2CCC(N3CCCC3)CC2)cc1` registered a Kd in assay [1] of 44 µM. Moreover, the IC50 on PHD finger protein 23 is more than 30 µM; in assay [2], more than 30 µM; in assay [3], more than 30 µM; in assay [4], more than 30 µM; on TP53-binding protein 1, more than 30 µM; in assay [5], 58 µM. Also, the IC50 in assay [6] came to 13 µM.
On to `c1cc(N2CCC(N3CCCCC3)CC2)ccc1CCN1CCCC1`, for which the Kd in assay [1] is 2.4 µM. Also, the IC50 at PHD finger protein 23 was more than 30 µM; in assay [2], more than 30 µM; in assay [3], more than 30 µM; in assay [4], more than 30 µM; on TP53-binding protein 1, more than 30 µM; in assay [5] it was 170 µM. This compound returned an IC50 in assay [6] of 0.58 µM.
In the case of `c1cc(N2CCC(N3CCCC3)CC2)ccc1CCCN1CCCC1`, the Kd in assay [1] amounted to 1.8 µM. The IC50 is more than 30 µM against PHD finger protein 23; more than 30 µM in assay [2]; more than 30 µM in assay [3]; more than 30 µM in assay [4]; more than 30 µM at TP53-binding protein 1; 135 µM in assay [5]. Also, in assay [6], 0.07 µM corresponded to half-maximal inhibition (IC50).
In turn, `c1cc(CCN2CCCC2)cc(N2CCC(N3CCCC3)CC2)c1` returned a Kd in assay [1] of 2.7 µM. Also, the IC50 was more than 30 µM on PHD finger protein 23; more than 30 µM in assay [2]; more than 30 µM in assay [3]; more than 30 µM in assay [4]; more than 30 µM on TP53-binding protein 1; 261 µM in assay [5]. In assay [6], this compound had a 50% inhibitory concentration (IC50) of 0.12 µM.
`c1cc(N2CCC(N3CCCC3)CC2)ccc1CCN1CCCC1` returned a Kd in assay [1] of 0.37 µM. Moreover, the IC50 was more than 30 µM on PHD finger protein 23; more than 30 µM in assay [2]; more than 30 µM in assay [3]; more than 30 µM in assay [4]; 14.5 µM at TP53-binding protein 1; 53 µM in assay [5]. Inhibition in assay [6] was half-maximal at 0.062 µM (IC50).
